ChEMBL document CHEMBL1926577, “Novel 1,3,4-heterodiazole analogues: synthesis and in-vitro antitumor activity” (2012)

Legend:
Assay type in all cases: functional
KM12 = assay: Growth inhibition of human KM12 cells at 10 uM after 48 hrs by coulter counter method; details: KM12, 48 h, read-out: GI
Outline: (§1)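 NCI 60-cell-line panel, single dose. Compound dissolved first in DMSO, then diluted in phosphate-buffered saline so that every final dilution held under 1% DMSO. Duplicate wells received cells at 6 × 10⁴ cells/ml. Controls held PBS/DMSO at the same dilution. Plates were incubated 48 h at 37 °C under 5% CO₂. Cells were then diluted 10-fold in saline and counted on a Coulter counter, with counts corrected for the dilution. Results are given as percent growth inhibition.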

UACC-62 = assay: Growth inhibition of human UACC62 cells at 10 uM after 48 hrs by coulter counter method; details: UACC-62, 48 h, read-out: GI; outline: as §1
SN12C = assay: Growth inhibition of human SN12C cells at 10 uM after 48 hrs by coulter counter method; details: read-out: GI; outline: as §1
MDA-MB-435 = assay: Growth inhibition of human MDA-MB-435 cells at 10 uM after 48 hrs by coulter counter method; details: MDA-MB-435, 48 h, read-out: GI; outline: as §1
Malme-3M = assay: Growth inhibition of human MALME-3M cells at 10 uM after 48 hrs by coulter counter method; details: read-out: GI; outline: as §1
K562 = assay: Growth inhibition of human K562 cells at 10 uM after 48 hrs by coulter counter method; details: K562, 48 h, read-out: GI; outline: as §1
HCT-116 = assay: Growth inhibition of human HCT116 cells at 10 uM after 48 hrs by coulter counter method; details: HCT-116, 48 h, read-out: GI; outline: as §1
SK-MEL-28 = assay: Growth inhibition of human SK-MEL-28 cells at 10 uM after 48 hrs by coulter counter method; details: SK-MEL-28, 48 h, read-out: GI; outline: as §1
T47D = assay: Growth inhibition of human T47D cells at 10 uM after 48 hrs by coulter counter method; details: read-out: GI; outline: as §1
MDA-MB-468 = assay: Growth inhibition of human MDA-MB-468 cells at 10 uM after 48 hrs by coulter counter method; details: MDA-MB-468, 48 h, read-out: GI; outline: as §1
LOX IMVI = assay: Growth inhibition of human LOXIMVI cells at 10 uM after 48 hrs by coulter counter method; details: read-out: GI; outline: as §1
EKVX = assay: Growth inhibition of human EKVX cells at 10 uM after 48 hrs by coulter counter method; details: read-out: GI; outline: as §1
NCI/ADR-RES = assay: Growth inhibition of human NCI/ADR-RES cells at 10 uM after 48 hrs by coulter counter method; details: read-out: GI; outline: as §1
SF-295 = assay: Growth inhibition of human SF295 cells at 10 uM after 48 hrs by coulter counter method; details: SF-295, 48 h, read-out: GI; outline: as §1
SK-MEL-2 = assay: Growth inhibition of human SK-MEL-2 cells at 10 uM after 48 hrs by coulter counter method; details: SK-MEL-2, 48 h, read-out: GI; outline: as §1
SR = assay: Growth inhibition of human SR cells at 10 uM after 48 hrs by coulter counter method; details: read-out: GI; outline: as §1
OVCAR-8 = assay: Growth inhibition of human OVCAR8 cells at 10 uM after 48 hrs by coulter counter method; details: OVCAR-8, 48 h, read-out: GI; outline: as §1
SNB-19 = assay: Growth inhibition of human SNB19 cells at 10 uM after 48 hrs by coulter counter method; details: SNB-19, 48 h, read-out: GI; outline: as §1
NCI-H522 = assay: Growth inhibition of human NCI-H522 cells at 10 uM after 48 hrs by coulter counter method; details: NCI-H522, 48 h, read-out: GI; outline: as §1
NCI-H23 = assay: Growth inhibition of human NCI-H23 cells at 10 uM after 48 hrs by coulter counter method; details: NCI-H23, 48 h, read-out: GI; outline: as §1
CCRF-CEM = assay: Growth inhibition of human CCRF-CEM cells at 10 uM after 48 hrs by coulter counter method; details: read-out: GI; outline: as §1
BT-549 = assay: Growth inhibition of human BT549 cells at 10 uM after 48 hrs by coulter counter method; details: BT-549, 48 h, read-out: GI; outline: as §1
A549 = assay: Growth inhibition of human A549 cells at 10 uM after 48 hrs by coulter counter method; details: A549, 48 h, read-out: GI; outline: as §1

## O=C1N=C2SC(c3ccc(Cl)cc3)=NN2C1=O
KM12
  inhibition of growth at 10 µM: < 10%
UACC-62
  inhibition of growth at 10 µM: < 10%
SN12C
  inhibition of growth at 10 µM: < 10%
MDA-MB-435
  inhibition of growth at 10 µM: < 10%
Malme-3M
  inhibition of growth at 10 µM: < 10%
K562
  inhibition of growth at 10 µM: 12.7%
HCT-116
  inhibition of growth at 10 µM: < 10%
SK-MEL-28
  inhibition of growth at 10 µM: < 10%
T47D
  inhibition of growth at 10 µM: < 10%
MDA-MB-468
  inhibition of growth at 10 µM: < 10%
LOX IMVI
  inhibition of growth at 10 µM: < 10%
EKVX
  inhibition of growth at 10 µM: < 10%
NCI/ADR-RES
  inhibition of growth at 10 µM: < 10%
SF-295
  inhibition of growth at 10 µM: < 10%
SK-MEL-2
  inhibition of growth at 10 µM: < 10%
SR
  inhibition of growth at 10 µM: 11.1%
OVCAR-8
  inhibition of growth at 10 µM: < 10%
SNB-19
  inhibition of growth at 10 µM: < 10%
NCI-H522
  inhibition of growth at 10 µM: 19.7%
NCI-H23
  inhibition of growth at 10 µM: < 10%
CCRF-CEM
  inhibition of growth at 10 µM: < 10%
BT-549
  inhibition of growth at 10 µM: 12.2%
A549
  inhibition of growth at 10 µM: < 10%
